MrgX1 antag = blocks BAM8-22 activation of human MrgX1 receptor; B-score at 10 µM; Q96LB2; MRGX1-HEK293 calcium flux, Fluo-4, BAM8-22 antagonism; active compounds read low; 310,000 tested, 1.3% active;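 active = calcium-response B-score plate-corrected more than 3 library SD below zero, starting fluorescence within 5 deviations, no agonist response on first addition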;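 note: peak minus trough fluorescence over baseline after final BAM8-22 challenge near maximal dose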
Target sequence (Q96LB2 whole entry, looked up): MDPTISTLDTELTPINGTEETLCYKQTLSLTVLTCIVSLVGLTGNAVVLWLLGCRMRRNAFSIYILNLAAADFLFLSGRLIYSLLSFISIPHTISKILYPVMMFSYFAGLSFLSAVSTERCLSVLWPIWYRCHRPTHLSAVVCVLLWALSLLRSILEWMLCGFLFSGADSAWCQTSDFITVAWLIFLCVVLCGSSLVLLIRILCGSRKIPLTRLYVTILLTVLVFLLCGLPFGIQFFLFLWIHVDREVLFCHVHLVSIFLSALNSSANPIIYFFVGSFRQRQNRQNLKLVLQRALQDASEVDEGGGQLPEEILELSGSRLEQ
RGS4 act = RGS4 potentiation or activation; HEK293 M3R/inducible RGS4, carbachol calcium flux Fluo4; active compounds read low; B-score at 10 µM; 310,000 tested, 0.92% active; AID 463111;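 active = B-score of the integrated calcium signal more than 4 SD below the library mean, with starting fluorescence not abnormally high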;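 note: negative B-score means reduced calcium response which marks RGS4 activation or potentiation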
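Material: M3R-expressing HEK293 line, RGS4 induced by doxycycline | Schedule: Overnight RGS4 induction, 30 min dye load 37 °C, 20 min compound RT | Measured by: Fluo4 fluorescence kinetic imaging of calcium | Read-out: Integrated calcium ratio converted to B score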
MrgX1 ag = agonists of human MrgX1 receptor; Q96LB2; AID 588627; 310,000 tested, 0.44% active; B-score at 10 µM; MrgX1-HEK293 cells, Fluo-4 calcium fluorescence, agonist mode; active compounds read high;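 active = calcium response B-score plate-corrected fluorescence ratio at least 3 library SD, with starting fluorescence B-score inside 5 SD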
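Material: HEK293 cells stably expressing human MrgX1 receptor | Quantity: 15,000 cells per well | Times: Cells plated overnight, dye loaded 0.5 h 37 °C, 0.5 h room temperature | Measured by: Kinetic Fluo-4 NW fluorescence of intracellular calcium | Control set: Positive and negative controls per plate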
MrgX1 allo act = allosterically activates human MrgX1 receptor signaling; AID 588675; MrgX1-HEK293, Fluo-4 calcium flux, FDSS; active compounds read high; 310,000 tested, 0.63% active; Q96LB2; B-score at 10 µM;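 active = plate-corrected calcium response at least 3 library SD above typical, normal starting fluorescence, not activating the receptor alone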;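 note: compound read alongside a low EC10 to EC30 dose of BAM8-22 agonist; peak minus trough fluorescence over baseline measured at the second addition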
RGS4 block = inhibitors of human RGS4; HEK293 M3R/RGS4 inducible, Fluo-4 calcium flux; active compounds read high; triggered by carbachol at its EC20; P49798; 310,000 tested, 0.45% active; B-score at 10 µM;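 active = B-score, a plate-corrected calcium signal, over three deviations above library mean, with baseline fluorescence within five deviations of library mean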;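 note: RGS4 expression induced by doxycycline in cells with stable M3 receptor; B-score is computed from the integrated fluorescence ratio over baseline after carbachol; higher B-score means a larger calcium signal and so more RGS4 inhibition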
Target sequence (P49798 whole entry, looked up): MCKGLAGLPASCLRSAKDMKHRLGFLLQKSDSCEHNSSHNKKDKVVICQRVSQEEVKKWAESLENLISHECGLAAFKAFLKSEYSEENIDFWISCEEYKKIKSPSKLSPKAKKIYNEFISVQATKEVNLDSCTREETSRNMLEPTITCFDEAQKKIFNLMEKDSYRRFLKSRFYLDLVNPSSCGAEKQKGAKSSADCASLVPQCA
Hep lipid drop = modulators of hepatic lipid droplet formation. AML12 mouse hepatocytes, oleate lipid droplets, BODIPY imaging. 240,000 tested, 0.4% active. inhibition, % at 6.5 µM;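 active = lipid droplet intensity inhibited by at least 50%, with more than 500 cells counted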
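Material: mouse AML12 hepatocyte cell line, fixed after treatment; Timing: compound with oleate, overnight; Technique: high-content imaging of BODIPY-stained droplets and DAPI nuclei; Probe or stimulus: oleate, 100 µM final; Dosing: compound at 6.5 µM only.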
Hep lipid conf = hepatic lipid droplet formation inhibition, confirmed. shares compounds with Hep lipid drop. AML12 mouse hepatocytes, BODIPY lipid droplet imaging; droplets induced with 100 µM oleic acid. inhibition, % at 5.2 µM. 870 tested, 65% active;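 active = inhibition of lipid droplet metric at least 50%, with more than 300 cells in each of four replicates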
AML12 tox img = toxic to AML12 mouse hepatocytes in counter-screen; shares compounds with Hep lipid drop; DAPI nuclear morphology cytotoxicity imaging; active compounds read high; cells fed 100 µM oleate overnight; z-score at 5 µM; 870 tested, 3% active; AID 463200; in the data active = z-score above about 6.3;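 note: compound exposure lasted overnight at 37 °C before fixation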
AML12 tox ATP = AML12 hepatocyte cytotoxicity, confirmed; shares compounds with Hep lipid drop; AML12 mouse hepatocyte viability, ATP luminescence; cells loaded with 100 µM oleic acid; cytotoxicity, % at 50 µM; 530 tested, under 10 active; AID 463219;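 active = cytotoxicity above 50% in each of four replicates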;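 note: compound exposure lasted overnight at 37 °C before the ATP read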
Numbers stand for hits. The list is not random: actives were taken first. Their share in the collection is about 3.8%.

What do the screens show for `CCN(CC)C(=O)c1[nH]cnc1C(=O)Nc1ccc(OC)cc1`?
MrgX1 antag: inactive; RGS4 act: inactive; MrgX1 ag: inactive; MrgX1 allo act: inactive; RGS4 block: inactive; Hep lipid drop: inactive

What do the screens show for `O=C(Nc1ccccc1)c1cc(S(=O)(=O)N2CCSCC2)ccc1Cl`?
MrgX1 antag: inactive; RGS4 act: inactive; MrgX1 ag: inactive; MrgX1 allo act: inactive; RGS4 block: inactive; Hep lipid drop: inactive

Results for COc1ccccc1NC(=O)Cn1nnc(-c2ccccc2NC(=O)c2cc3ccccc3oc2=O)n1 ?
MrgX1 antag: inactive; RGS4 act: inactive; MrgX1 ag: inactive; MrgX1 allo act: inactive; RGS4 block: inactive

Results for O=c1c2ccccc2[nH]c(=S)n1CCCN1CCN(c2ccccc2)CC1 ?
MrgX1 antag: inactive; RGS4 act: inactive; MrgX1 ag: inactive; MrgX1 allo act: inactive; RGS4 block: inactive

How did CCCCNC(=O)NC1CCCC1 do in these assays?
MrgX1 antag: inactive; RGS4 act: inactive; MrgX1 ag: inactive; MrgX1 allo act: inactive; RGS4 block: inactive; Hep lipid drop: inactive

Results for Cc1nn(-c2ccccc2)c(Cl)c1CN(C(=O)CCl)c1ccc(Cl)cc1 ?
MrgX1 antag: inactive; RGS4 act: inactive; MrgX1 ag: inactive; MrgX1 allo act: inactive; RGS4 block: inactive; Hep lipid drop: inactive

What do the screens show for `O=C(c1cccc(Cl)c1)N1CCC(N2CCC(C(=O)N3CCCC3)CC2)CC1`?
MrgX1 antag: inactive; RGS4 act: inactive; MrgX1 ag: inactive; MrgX1 allo act: inactive; RGS4 block: inactive; Hep lipid drop: inactive

What do the screens show for `C[C@H]1[C@H](C)CC[C@]2(C(=O)O)CC[C@]3(C)C(=CC[C@@H]4[C@@]5(C)CC[C@H](O)C(C)(C)[C@@H]5CC[C@]43C)[C@H]12`?
MrgX1 antag: inactive; RGS4 act: inactive; MrgX1 ag: inactive; MrgX1 allo act: inactive; RGS4 block: inactive; Hep lipid drop: inactive

Results for COc1ccc(CCNC(=O)CCc2cn(C)c3ccccc23)c(OC)c1OC ?
MrgX1 antag: inactive; RGS4 act: inactive; MrgX1 ag: inactive; MrgX1 allo act: inactive; RGS4 block: inactive; Hep lipid drop: 86; Hep lipid conf: 99; AML12 tox img: inactive

Results for COc1ccccc1Nc1ccc(NC(=O)c2cccc([N+](=O)[O-])c2C)cc1 ?
MrgX1 antag: inactive; RGS4 act: inactive; MrgX1 ag: inactive; MrgX1 allo act: inactive; RGS4 block: inactive; Hep lipid drop: 97; Hep lipid conf: 99; AML12 tox img: inactive; AML12 tox ATP: inactive

Results for COc1ccc(-n2c(=O)c3ccccc3n(CC(=O)Nc3cc(C)on3)c2=O)cc1OC ?
MrgX1 antag: inactive; RGS4 act: inactive; MrgX1 ag: inactive; MrgX1 allo act: inactive; RGS4 block: inactive; Hep lipid drop: 52; Hep lipid conf: inactive; AML12 tox img: inactive

Results for CCOc1ccc(CCNC(=O)CCS(=O)(=O)c2ccc(C)cc2)cc1OCC ?
MrgX1 antag: inactive; RGS4 act: inactive; MrgX1 ag: inactive; MrgX1 allo act: inactive; RGS4 block: inactive; Hep lipid drop: 102; Hep lipid conf: 95; AML12 tox img: inactive; AML12 tox ATP: inactive

Results for COC(=O)CN1C(=S)N(c2ccc(OC)cc2)C(=O)/C1=C/c1ccc(N2CCOCC2)cc1 ?
MrgX1 antag: -6.1; RGS4 act: inactive; MrgX1 ag: inactive; MrgX1 allo act: inactive; RGS4 block: inactive; Hep lipid drop: inactive

How did CCc1c(C#N)c(SCCC(=O)Nc2ccc(OC)cc2)nc2c1C(=O)CC(C)(C)C2 do in these assays?
MrgX1 antag: inactive; RGS4 act: inactive; MrgX1 ag: inactive; MrgX1 allo act: inactive; RGS4 block: inactive; Hep lipid drop: 54; Hep lipid conf: 89; AML12 tox img: inactive; AML12 tox ATP: inactive

Compound activity (PubChem BioAssay)
